# A selection: hits, their analogues and other compounds. The true share with any hit is near 0.58%.
# TRPML3 agonist: activates the human TRPML3 channel | HEK293 TRPML3-YFP, Fluo-8 calcium fluorescence; 100% = the carbachol control signal | activation, % at 3 µM | 220,000 compounds, 0.29% hits | Q8TDD5;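 active = activation above its plate's cutoff, the mean activation of the plate's test wells plus 3 SD, cut at about 12% in these data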
# Target sequence (Q8TDD5 whole entry, looked up): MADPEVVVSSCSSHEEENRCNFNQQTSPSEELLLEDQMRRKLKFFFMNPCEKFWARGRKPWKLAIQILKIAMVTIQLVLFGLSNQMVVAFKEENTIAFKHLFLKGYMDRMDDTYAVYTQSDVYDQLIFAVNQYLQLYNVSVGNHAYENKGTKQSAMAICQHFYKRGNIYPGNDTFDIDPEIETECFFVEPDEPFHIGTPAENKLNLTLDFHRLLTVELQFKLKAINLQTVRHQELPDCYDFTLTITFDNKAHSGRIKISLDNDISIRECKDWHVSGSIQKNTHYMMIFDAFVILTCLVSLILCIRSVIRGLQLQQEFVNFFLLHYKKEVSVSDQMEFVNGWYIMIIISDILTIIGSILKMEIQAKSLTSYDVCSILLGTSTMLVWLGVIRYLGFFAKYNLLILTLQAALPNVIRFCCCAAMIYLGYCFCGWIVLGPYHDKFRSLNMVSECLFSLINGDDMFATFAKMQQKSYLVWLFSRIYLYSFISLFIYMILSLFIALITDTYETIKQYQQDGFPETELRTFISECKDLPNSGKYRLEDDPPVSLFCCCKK
#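 system = HEK293 cells stably carrying human TRPML3-YFP | doses = one concentration, 3 µM nominal, 0.3% DMSO | timing = dye loading 1 h 37 °C then 30 min ambient, 125 s read | detection = Fluo-8 calcium dye fluorescence, ex 470-495, em 515-575 nm | benchmarks = high control carbachol 87 µM, low control DMSO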
# V1aR counter: activates human V1a receptor in oxytocin agonist counter-screen. P37288. CHO-V1R cells, Fluo-8 calcium fluorescence, agonist mode; 0% DMSO, 100% 3 nM vasopressin. activation, % at 3 µM. 320,000 compounds, 0.25% hits;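 active = activation above the mean activation of all tested compounds plus 3 SD, per screening run, cut at about 20% in these data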;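 note: signal is peak over basal fluorescence ratio across a 100 second FLIPR read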
# OXTR agonist: agonists of human oxytocin receptor | 320,000 compounds, 0.32% hits | P30559 | AID 2435 | CHO-OTR cells, Fluo-8 calcium fluorescence; normalized: DMSO 0%, oxytocin 100% | activation, % at 3 µM;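 active = activation above the mean of all tested compounds plus 3 SD, cutoff set per screening run, cut at about 20% in these data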;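 note: peak over basal fluorescence ratio from a 100 s FLIPR kinetic read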
# zfTRPN1 agonist: activates the zebrafish TRPN1 channel; HEK293 zebrafish TRPN1-YFP, Fluo-8 calcium fluorescence; 100% = response to 87 µM carbachol; activation, % at 3 µM; 220,000 compounds, 0.18% hits;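 active = activation above its plate's cutoff, the mean activation of test wells on that plate plus 3 SD, cut at about 19% in these data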
#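 System: zebrafish TRPN1-YFP in HEK293 cells / Dosing: 3 µM single point / Timing: dye loading 1 h at 37 °C, then 30 min room temperature / Signal: Fluo-8 calcium fluorescence, excitation 470-495 nm, emission 515-575 nm / Read-out basis: percent activation from peak over basal fluorescence ratio, control-normalized / Control set: high carbachol 87 µM, low DMSO alone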
# OXTR potentiate: potentiators of human oxytocin receptor. AID 2445. P30559. activation, % at 3 µM. 320,000 compounds, 0.061% hits. CHO-OTR cells, Fluo-8 calcium fluorescence, potentiator mode; 0% = oxytocin EC15, 100% = EC100;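 active = activation above that plate's cutoff, the mean activation of tested compounds plus 3 SD, cut at about 6.6% in these data, passing the limit was not always enough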
#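 assay system = CHO-OTR cells, human receptor | schedule = compound 6 min at room temperature before oxytocin, 100 s read | detection = Fluo-8 intracellular calcium fluorescence, ex 470-495, em 515-575 nm | evaluation = normalized max/min fluorescence ratio, % activation | control set = EC15 oxytocin alone as 0%, 75 nM oxytocin (EC100) as 100%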
# A number is an active result; . = inactive; / = no result shown.
SMILES,TRPML3 agonist,V1aR counter,OXTR agonist,zfTRPN1 agonist,OXTR potentiate
CC(C)CC1=NN2C(=N)/C(=C\c3coc4ccccc4c3=O)C(=O)N=C2S1,.,/,/,.,/
Cc1ccc(NS(=O)(=O)c2ccc(C(=O)OCC(=O)Nc3cc(C)on3)cc2)cc1,.,/,/,22.5,/
CCCCCCCCCCCCCCCCn1cc[n+](C)c1,.,35,25,.,.
CCCOc1ccc(C(=O)NC(=S)NNC(=O)c2c(-c3ccccc3)noc2C)cc1,51.6,106.0,93.2,99.2,.
COc1ccc(-n2c(=O)c(CCC(=O)N3CCC(C)CC3)nc3ccccc32)cc1,/,.,.,/,.
Cn1cc([N+](=O)[O-])c(C(=O)Nc2nc(-c3ccc(Cl)cc3)cs2)n1,.,36,32,.,.
CCOC(=O)c1sc(NC(=O)c2ccc(Cl)s2)cc1C,.,.,.,.,.
CCNC(=O)N(C)C[C@H]1N[C@@](CC)(C(=O)OC)[C@H]2C(=O)N(Cc3ccccc3)C(=O)[C@@H]12,/,.,.,/,.
NS(=O)(=O)c1cccc(NC(=O)COC(=O)Cn2cc(C(F)(F)F)ccc2=O)c1,/,.,.,/,.
O=C1c2cccc3c(N4CCCCC4)ccc(c23)C(=O)N1c1ccc(Cl)cn1,.,/,/,.,/
O=C(Nc1ccc(Cl)cc1)c1cc2c(cc1O)[nH]c1ccccc12,.,.,.,.,.
CC1=Nc2ccccc2/C1=C/c1sc(=S)n(-c2cccc(C(=O)O)c2)c1O,17.6,/,/,19.8,/
Cc1csc(N/N=C/c2ccc([N+](=O)[O-])cc2)n1,/,.,.,/,.
CCCCn1c(N)c(N(CC(C)C)C(=O)C2=NN(c3ccccc3)C(=O)CC2)c(=O)[nH]c1=O,/,.,.,/,.
Cn1c2ccccc2c(=O)c2c(=O)n(C3CCCCC3)c(-c3ccco3)nc21,.,28.6,.,.,.
Nc1c(C(=O)c2ccccc2)sc2nsc(SCCN3CCCC3)c12,13,.,.,26,.
O=C(NCC(c1ccco1)N1CCCCC1)c1ccc(S(=O)(=O)Nc2ccccc2)cc1 (stereo unspecified),/,.,.,/,.
Cc1cccc(CSC(=N)N)c1,.,.,.,.,.
CC(=O)N1CCN(C(=O)COC(=O)c2ccc(S(C)(=O)=O)cc2)CC1,/,.,.,/,.
NC(=O)C1CCN(c2nc(-c3cccc(Cl)c3)cs2)CC1,/,.,.,/,.
Cc1ccc(NS(=O)(=O)c2ccc(C(=O)N3CC(C)OC(C)C3)cc2)cc1 (stereo unspecified),/,37,41,/,.
O=C(Nc1ccc(C(=O)NCCCN2CCN(c3ccc(F)cc3)CC2)cc1)C1=CSCCO1,/,25.7,29.3,/,.
O=C(c1ccccc1)c1ccc(C(=O)N2CCCC(C(F)(F)F)C2)cc1 (stereo unspecified),/,.,.,/,.
Cn1c(N)c(-c2ccccc2)c2ccc([N+](=O)[O-])cc2c1=O,/,51,46,/,.
Cc1ccc(N2C(=O)c3cccc4c(C(=O)O)ccc(c34)C2=O)cc1,.,.,.,.,.
SMILES,TRPML3 agonist,V1aR counter,OXTR agonist,zfTRPN1 agonist,OXTR potentiate
COCCCNc1c2c3c(cccc3[nH]c1=O)C(=O)c1ccccc1-2,105,533,590,203,.
Fc1ccc(NC(=S)NNc2ncc(C(F)(F)F)cc2Cl)c(F)c1,14,.,.,23,.
COc1ccc(C)cc1NC(C)C(=O)NC(=O)NC1CCCCC1 (stereo unspecified),/,.,.,/,.
O=C(N/N=C/c1ccc(O)cc1)c1ccc(COc2cc(Cl)ccc2Cl)o1,.,33,33,24,.
CC(=O)OCCn1c2nc(=O)[nH]c(=O)c-2nc2cc(C)c(C)cc21,88,/,/,142,/
c1ccc(NC2=NCCN2CCCC2CCCCC2)cc1,/,.,.,/,.
COc1ccc(S(=O)(=O)N2CCC(C)CC2)cc1OC,/,.,.,/,.
CC(C)c1cc(=O)oc2c3c4c(cc12)CCCN4CCC3,.,.,.,.,.
CCOc1cc(C(=O)Nc2ccccc2F)cc(Br)c1OCC,.,.,.,.,.
CC(Sc1nc2ncc(Cl)cc2[nH]1)C(=O)NC1(C#N)CCCCC1 (stereo unspecified),/,.,.,/,.
CN(C)/C=C1\C=C2C(=O)c3ccccc3N2C1=O,357,95,436,729,.
COc1ccc(NS(=O)(=O)c2ccc(C(=O)N3CCCCCC3)cc2)cc1,/,24,27,/,.
O=C(CN1C(=O)NC2(CCc3ccccc32)C1=O)Nc1ccc(Br)cc1F (stereo unspecified),/,.,.,/,.
Cc1ccc(NC(=S)NNc2ncc(C(F)(F)F)cc2Cl)c(C)c1,.,.,.,.,.
CCN1CCN(c2c(/C=C3\SC(=S)N(Cc4ccco4)C3=O)c(C)c(C#N)c(=O)n2C)CC1,.,20,.,.,.
CCCN1C(=O)c2cccc3c(N4CCCCC4)ccc(c23)C1=O,.,.,.,22.8,.
CC12CCC(=O)N1C(C(=O)OCC(=O)Nc1ccc(C(F)(F)F)cc1)CS2 (stereo unspecified),/,.,.,/,.
CCN(CCn1cccn1)C(=O)CCc1nnc(CCCc2ccccc2)o1,26.5,.,.,43.8,.
CN(C)S(=O)(=O)N1C(=O)c2ccccc2C1=O,.,.,.,.,.
COc1cc(/C=C2/SC(=Nc3ccc(O)cc3)NC2=O)ccc1O,.,.,.,.,.
O=C(CCCOc1ccccc1)Nc1cccc(S(=O)(=O)N2CCCCCC2)c1,/,.,.,/,.
N#C/C(=C\c1ccc(N2CCCCC2)o1)C(=O)Nc1cccc(Br)c1,14,199,187,20,.
O=C(c1ccc(S(=O)(=O)Nc2ccccc2)cc1)N1CCCC(C(F)(F)F)C1 (stereo unspecified),/,43,36,/,.
Cc1ccc(C2c3c(C)nn(-c4ccc([N+](=O)[O-])cc4)c3N=C3C(=O)Nc4ccccc4N32)cc1 (stereo unspecified),32.9,.,.,25.9,.
COc1ccc(-c2nnc(SCC(=O)NC(=O)Cc3ccccc3)n2C)cc1,/,.,.,/,.
CCCC(C(=O)Nc1ccc(S(=O)(=O)N2CCOCC2)cc1)c1ccccc1 (stereo unspecified),/,20,28,/,.
O=C(Cc1ccc(Cl)cc1)Nc1ncc([N+](=O)[O-])s1,.,/,/,22,/
Cc1onc(-c2ccccc2)c1C(=O)NC(=S)NNC(=O)c1ccccc1O,54.5,68.0,65.0,81.0,.
CC(C)(C)CNC(=O)c1cccc2c1C(=O)c1ccc(N3CCCC3)cc1S2(=O)=O,/,.,.,/,.

# High-throughput results deposited in PubChem BioAssay by The Scripps Research Institute Molecular Screening Center.
